Experimental findings from ChEMBL document CHEMBL1125426, “Muscarinic receptor subtype specificity of (N,N-dialkylamino)alkyl 2-cyclohexyl-2-phenylpropionates: cylexphenes (cyclohexyl-substituted aprophen analogues)” (J Med Chem, 1992) are described below.

The nature of assay [1]: Selectivity index is defined as the ratio of Ki value for m3 receptor / Ki value for M4 receptor.
Assay [2] concerns the target T1, Muscarinic acetylcholine receptor M3 (Homo sapiens, UniProt P20309). Briefly: Antimuscarinic potency and subset specificity was characterised by its inhibition of the [3H]NMS Binding to Muscarinic acetylcholine receptor M3 subtype. In short, it runs like this: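 Membranes from A9 L cells stably transfected with cloned m3 receptor (brain library), lysed in 2 mM Tris-HCl pH 7.2/1 mM EDTA, centrifuged 50000g. 150-300 µg protein incubated 60 min, 37 °C with 0.5 nM [3H]NMS plus varied compound concentrations in PBS pH 7.2; filtration, scintillation counting. Nonspecific binding: 1 µM atropine. Ki via LIGAND using KD 164 pM; mean of 3-6 experiments ± SD.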

Assay [3] can be described thus: Selectivity ratio relative to atropine is [(atropine IC50 value for pancreas)/(compound IC50 value for pancreas)] / [(atropine KB value for ileum) /(compound KB value for ileum)]. Type of assay: tissue-based. In short, it runs like this:
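Rat pancreatic acini from male Sprague-Dawley rats, collagenase digested, exposed to 10^-5 M carbachol with varied compound levels. […] Ileum KB comes from Schild plots on male guinea pig distal ileum at 37 °C, ACh-induced isometric contraction, compound added 30 s before ACh. Ratio as printed, referenced to atropine.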

Assay [4] addresses T2, Muscarinic acetylcholine receptor M2 (Homo sapiens, UniProt P08172).
T2 sequence (P08172 whole entry): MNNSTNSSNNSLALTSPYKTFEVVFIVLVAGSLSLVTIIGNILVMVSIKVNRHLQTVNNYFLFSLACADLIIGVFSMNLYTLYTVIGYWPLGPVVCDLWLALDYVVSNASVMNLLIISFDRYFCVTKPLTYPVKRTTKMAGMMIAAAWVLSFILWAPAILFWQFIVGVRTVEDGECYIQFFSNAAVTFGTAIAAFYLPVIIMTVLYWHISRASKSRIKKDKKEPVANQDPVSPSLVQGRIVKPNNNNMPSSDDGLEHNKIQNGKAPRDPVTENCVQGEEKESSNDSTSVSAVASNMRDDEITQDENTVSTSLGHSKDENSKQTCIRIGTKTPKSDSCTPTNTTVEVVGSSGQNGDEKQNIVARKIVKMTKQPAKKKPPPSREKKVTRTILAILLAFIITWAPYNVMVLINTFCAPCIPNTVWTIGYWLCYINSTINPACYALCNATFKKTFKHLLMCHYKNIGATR
The assay can be described thus: Antimuscarinic potency and subset specificity was characterised by its inhibition of the [3H]NMS Binding to Muscarinic acetylcholine receptor M2 subtype. The method, boiled down: (§1)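 Membranes, by hypotonic lysis (2 mM Tris-HCl pH 7.2, 1 mM EDTA) and 50000g spins, from A9 L cells stably carrying cloned brain m1 or m3, heart (M2) or NG108-15 cells (M4). 150-300 µg protein incubated 60 min at 37 °C in PBS pH 7.2 with 0.5 nM [3H]NMS and varied compound levels. Filtration and scintillation counting. Nonspecific binding taken with 1 µM atropine. Ki from LIGAND with KD 235 (m1), 426 (M2), 164 (m3), 144 (M4) pM. Three to six experiments.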

In assay [5] the target is T3, Muscarinic acetylcholine receptor M4 (Homo sapiens, UniProt P08173).
T3 sequence (P08173 whole entry): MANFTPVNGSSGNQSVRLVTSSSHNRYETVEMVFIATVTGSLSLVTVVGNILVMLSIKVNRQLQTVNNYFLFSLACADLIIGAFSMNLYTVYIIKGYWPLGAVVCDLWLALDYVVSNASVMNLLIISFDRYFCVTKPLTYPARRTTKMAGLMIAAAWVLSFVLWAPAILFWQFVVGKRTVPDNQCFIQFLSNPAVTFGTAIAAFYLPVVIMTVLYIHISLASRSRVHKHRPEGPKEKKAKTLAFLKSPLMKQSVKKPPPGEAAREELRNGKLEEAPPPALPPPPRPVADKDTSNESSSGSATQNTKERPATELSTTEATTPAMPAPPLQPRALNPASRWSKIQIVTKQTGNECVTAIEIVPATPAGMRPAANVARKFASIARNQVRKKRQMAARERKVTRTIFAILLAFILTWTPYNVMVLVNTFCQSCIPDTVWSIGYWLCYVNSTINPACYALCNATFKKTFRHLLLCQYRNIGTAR
Briefly: Antimuscarinic potency and subset specificity was characterised by its inhibition of the [3H]NMS Binding to Muscarinic acetylcholine receptor M4 subtype. The method, boiled down: as §1

Assay [6] deals with Muscarinic acetylcholine receptor M1 and M3 (Homo sapiens) (UniProt P20309+P11229). Briefly: Selectivity index is defined as the ratio of Ki value for m1 receptor / Ki value for m3 receptor. Format: protein assay.
The target in assay [7] is T4, Muscarinic acetylcholine receptor M1 (Homo sapiens, UniProt P11229).
T4 sequence (P11229 whole entry): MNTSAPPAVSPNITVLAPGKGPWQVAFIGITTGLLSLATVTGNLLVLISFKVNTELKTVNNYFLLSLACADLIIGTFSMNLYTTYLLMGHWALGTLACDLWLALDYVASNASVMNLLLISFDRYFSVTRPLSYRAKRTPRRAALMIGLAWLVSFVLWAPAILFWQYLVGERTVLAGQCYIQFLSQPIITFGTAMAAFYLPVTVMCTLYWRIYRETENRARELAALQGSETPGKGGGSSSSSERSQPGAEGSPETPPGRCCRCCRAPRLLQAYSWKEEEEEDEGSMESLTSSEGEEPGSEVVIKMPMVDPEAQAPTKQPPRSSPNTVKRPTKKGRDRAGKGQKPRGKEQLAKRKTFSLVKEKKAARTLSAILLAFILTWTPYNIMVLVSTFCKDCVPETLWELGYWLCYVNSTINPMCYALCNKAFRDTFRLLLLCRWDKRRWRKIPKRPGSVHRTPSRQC
The assay can be described thus: Antimuscarinic potency and subset specificity was characterised by its inhibition of the [3H]NMS Binding to Muscarinic acetylcholine receptor M1 subtype. In short, it runs like this:
as §1

Assay [8] deals with T1, Muscarinic acetylcholine receptor M3. Briefly: Antimuscarinic potency and subset specificity was characterised by its inhibition of the [3H]NMS Muscarinic acetylcholine receptor M3 subtype. In short, it runs like this: as §1
The target in assay [9] is T4, Muscarinic acetylcholine receptor M1. The assay can be described thus: Antimuscarinic potency and subset specificity was characterised by inhibition of the [3H]NMS Binding to Muscarinic acetylcholine receptor M1 subtype. The method, boiled down: as §1
The target in assay [10] is T2, Muscarinic acetylcholine receptor M2. The assay can be described thus: Antimuscarinic potency and subset specificity was characterised by inhibition of the [3H]NMS Binding to Muscarinic acetylcholine receptor M2 subtype. The method, boiled down:
as §1

A word on the Ki: it is the dissociation constant of the complex between target and ligand, obtained from inhibition or displacement. Low values mean a stronger hold on the target, high ones a looser hold on the target.

Muscarinic acetylcholine receptor M1 and M3 (Homo sapiens), sequence (P20309 whole entry, looked up, one chain of several): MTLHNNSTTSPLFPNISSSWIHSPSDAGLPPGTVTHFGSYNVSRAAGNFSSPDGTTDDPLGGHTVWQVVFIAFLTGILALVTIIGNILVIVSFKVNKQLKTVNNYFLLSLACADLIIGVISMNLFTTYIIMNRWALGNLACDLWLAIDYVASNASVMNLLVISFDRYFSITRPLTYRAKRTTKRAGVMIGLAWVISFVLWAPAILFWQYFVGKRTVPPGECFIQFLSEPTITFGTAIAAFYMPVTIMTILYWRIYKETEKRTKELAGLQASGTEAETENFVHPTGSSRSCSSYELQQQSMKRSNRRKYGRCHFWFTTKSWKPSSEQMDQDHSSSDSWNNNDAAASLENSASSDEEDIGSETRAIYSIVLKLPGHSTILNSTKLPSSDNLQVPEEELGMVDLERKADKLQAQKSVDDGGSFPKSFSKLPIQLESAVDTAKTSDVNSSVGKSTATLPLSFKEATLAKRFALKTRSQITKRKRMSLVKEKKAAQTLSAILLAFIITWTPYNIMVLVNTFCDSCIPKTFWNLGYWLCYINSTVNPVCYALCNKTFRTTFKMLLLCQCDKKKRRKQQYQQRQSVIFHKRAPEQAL
T1 sequence (P20309 whole entry): as the sequence (P20309 whole entry, looked up, one chain of several) above

Consider `CN(C)CCCOC(=O)C(C)(c1ccccc1)C1CCCCC1` (centres undefined), for which the Selectivity ratio in assay [1] and in assay [6] was 0.9 throughout. The Ki was 1.7 nM in assay [2], 26.9 nM in assay [4], 1.5 nM in [5] and 1.9 nM in assay [7]. Moreover, the Selectivity in assay [3] is 30.8.
With `CCN(CC)CCCCCOC(=O)C(C)(c1ccccc1)C1CCCCC1` (centres undefined), the figures for the Selectivity ratio in assay [1] and in assay [6] were 1 and 0.6, respectively. The inhibition constant Ki was determined as 178 nM in assay [2], 246 nM in [4], 173 nM in assay [5] and 298 nM in assay [7]. The Selectivity in assay [3] worked out at 11.5.
With `CCN(CC)CCOC(=O)C(C)(c1ccccc1)C1CCCCC1` (centres undefined), the Selectivity ratio in [1] came to 1.9; in assay [6] it was 2.5. Also, the Selectivity in assay [3] worked out at 16.7. In addition, the Ki stood at 23.4 nM in assay [4], 18.5 nM in assay [5], 9.9 nM in assay [8] and 4 nM in assay [7].
`CN(C)CCCCOC(=O)C(C)(c1ccccc1)C1CCCCC1` (centres undefined): the inhibition constant Ki in assay [2] is 31.2 nM; in assay [4], 258 nM; in assay [5] it was 65.6 nM; in assay [7], 40.7 nM.
Consider `CCN(CC)CCCOC(=O)C(C)(c1ccccc1)C1CCCCC1` (centres undefined), for which the Selectivity ratio in [1] was 1.2; in assay [6] it was 1.4. Also, the Ki was 4 nM in assay [2], 19.7 nM in assay [4], 4.6 nM in assay [5] and 2.9 nM in assay [7]. The Selectivity in assay [3] came out at 19.1.
For `CCN(CC)CCCCOC(=O)C(C)(c1ccccc1)C1CCCCC1` (centres undefined), the inhibition constant (Ki) turned out to be 160 nM in assay [2], 248 nM in [4], 209 nM in assay [5] and 111 nM in [7].
Consider `CCN(CC)CCOC(=O)C(C)(c1ccccc1)c1ccccc1` [APROFENE], for which the inhibition constant Ki in [9] is 2.1 nM; in assay [10], 9.3 nM; in assay [5], 7.4 nM.
